Results taken from ChEMBL document CHEMBL3877250, “Design, synthesis, and biological evaluation of (2E)-(2-oxo-1, 2-dihydro-3H-indol-3-ylidene)acetate derivatives as anti-proliferative agents through ROS-induced cell apoptosis” (Eur J Med Chem, 2016).

How the values were obtained:
[1] = Cytotoxicity against human HL60 cells assessed as growth inhibition at 20 uM after 72 hrs by CCK-8 assay; type: functional; settings: HL-60, 72 h, read-out: GI
In short: (§1)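 Cells kept in RPMI 1640 with 10% heat-inactivated fetal calf serum and 1% streptomycin/penicillin at 37 °C, 5% CO2. After compound exposure, CCK-8 was added and cells were incubated 4 h at 37 °C, then absorbance was read at 450 nm. Viability is relative to untreated cells (100%). IC50 comes from nonlinear regression, mean of three separate determinations. Single-concentration screen at 20 µM.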

[2] = Cytotoxicity against human HCT116 cells assessed as growth inhibition at 20 uM after 72 hrs by CCK-8 assay; type: functional; settings: HCT-116, 72 h, read-out: GI; in short: as §1
[3] = Cytotoxicity against human L02 cells after 72 hrs by CCK-8 assay; type: toxicity, cell-based; in short: as §1
[4] = Cytotoxicity against human L02 cells assessed as growth inhibition at 20 uM after 72 hrs by CCK-8 assay; type: toxicity, cell-based; settings: read-out: GI; in short: as §1
[5] = Cytotoxicity against human SK-BR-3 cells assessed as growth inhibition at 20 uM after 72 hrs by CCK-8 assay; type: functional; settings: SK-BR-3, 72 h, read-out: GI; in short: as §1
[6] = Cytotoxicity against human HL60 cells after 72 hrs by CCK-8 assay; type: functional, cell-based; settings: HL-60, 72 h; in short: as §1
[7] = Cytotoxicity against human MDA-MB-231 cells assessed as growth inhibition at 20 uM after 72 hrs by CCK-8 assay; type: functional; settings: MDA-MB-231, 72 h, read-out: GI; in short: as §1
[8] = Cytotoxicity against human SW480 cells assessed as growth inhibition at 20 uM after 72 hrs by CCK-8 assay; type: functional; settings: SW480, 72 h, read-out: GI; in short: as §1
[9] = Antitumor activity against human HepG2 cells assessed as growth inhibition at 20 uM after 72 hrs by CCK-8 assay; type: functional; settings: HepG2, 72 h, read-out: GI; in short: as §1
[10] = Cytotoxicity against human OVCAR3 cells assessed as growth inhibition at 20 uM after 72 hrs by CCK-8 assay; type: functional; settings: OVCAR-3, 72 h, read-out: GI; in short: as §1
[11] = Cytotoxicity against human Saos2 cells assessed as growth inhibition at 20 uM after 72 hrs by CCK-8 assay; type: functional; settings: SAOS-2, 72 h, read-out: GI; in short: as §1

Compound: CC(C)(C)OC(=O)/C=C1/C(=O)N(Cc2ccccc2)c2ccccc21
- inhibition of growth at 20 µM [1]: 91.7%
- inhibition of growth at 20 µM [2]: 87.9%
- IC50 at 72 h [3]: 5.03 µM
- inhibition at 72 h, 20 µM [4]: 62%
- inhibition of growth at 20 µM [5]: 88%
- IC50 [6]: 13.8 µM
- inhibition of growth at 20 µM [7]: 87.1%
- inhibition of growth at 20 µM [8]: 78.4%
- inhibition of growth at 20 µM [9]: 88%
- inhibition of growth at 20 µM [10]: 58.9%
- inhibition of growth at 20 µM [11]: 82.1%

Compound: Cc1ccc2c(c1)/C(=C\C(=O)OC(C)(C)C)C(=O)N2
- inhibition of growth at 20 µM [1]: 94.6%
- inhibition of growth at 20 µM [2]: 89.4%
- IC50 at 72 h [3]: 2.68 µM
- inhibition at 72 h, 20 µM [4]: 63.9%
- inhibition of growth at 20 µM [5]: 88%
- IC50 [6]: 5 µM
- inhibition of growth at 20 µM [7]: 87.8%
- inhibition of growth at 20 µM [8]: 79%
- inhibition of growth at 20 µM [9]: 90.3%
- inhibition of growth at 20 µM [10]: 59.5%
- inhibition of growth at 20 µM [11]: 83.7%

Compound: CCCCc1ccc2c(c1)/C(=C\C(=O)OC(C)(C)C)C(=O)N2
- inhibition of growth at 20 µM [1]: 94.7%
- inhibition of growth at 20 µM [2]: 89%
- IC50 at 72 h [3]: 4.4 µM
- inhibition at 72 h, 20 µM [4]: 63.7%
- inhibition of growth at 20 µM [5]: 87.8%
- IC50 [6]: 6.19 µM
- inhibition of growth at 20 µM [7]: 87.7%
- inhibition of growth at 20 µM [8]: 78.3%
- inhibition of growth at 20 µM [9]: 90.3%
- inhibition of growth at 20 µM [10]: 60.2%
- inhibition of growth at 20 µM [11]: 84.2%

Compound: CCOC(=O)/C=C1/C(=O)Nc2ccccc21
- inhibition of growth at 20 µM [1]: 77.7%
- inhibition of growth at 20 µM [2]: 89.3%
- IC50 at 72 h [3]: 4.23 µM
- inhibition at 72 h, 20 µM [4]: 63.9%
- inhibition of growth at 20 µM [5]: 85.5%
- IC50 [6]: 4.83 µM
- inhibition of growth at 20 µM [7]: 86.9%
- inhibition of growth at 20 µM [8]: 78.3%
- inhibition of growth at 20 µM [9]: 90.2%
- inhibition of growth at 20 µM [10]: 57.3%
- inhibition of growth at 20 µM [11]: 81.4%

Compound: CC(C)(C)OC(=O)/C=C1/C(=O)Nc2c(Cl)cccc21
- inhibition of growth at 20 µM [1]: 93.7%
- inhibition of growth at 20 µM [2]: 89.5%
- IC50 at 72 h [3]: 4.8 µM
- inhibition at 72 h, 20 µM [4]: 64%
- inhibition of growth at 20 µM [5]: 88.2%
- IC50 [6]: 6.12 µM
- inhibition of growth at 20 µM [7]: 87.4%
- inhibition of growth at 20 µM [8]: 78%
- inhibition of growth at 20 µM [9]: 88.1%
- inhibition of growth at 20 µM [10]: 59.3%
- inhibition of growth at 20 µM [11]: 82.4%

Compound: CC(C)(C)OC(=O)CC1C(=O)Nc2ccccc21 (centres undefined)
- inhibition of growth at 20 µM [1]: 0.5%
- inhibition of growth at 20 µM [2]: 1.7%
- IC50 at 72 h [3]: > 100 µM
- inhibition at 72 h, 20 µM [4]: 0.1%
- inhibition of growth at 20 µM [5]: 22.6%
- IC50 [6]: > 100 µM
- inhibition of growth at 20 µM [7]: 3.7%
- inhibition of growth at 20 µM [8]: 8.8%
- inhibition of growth at 20 µM [9]: 1.2%
- inhibition of growth at 20 µM [10]: 6.4%
- inhibition of growth at 20 µM [11]: 1.5%

Compound: O=C(O)/C=C1/C(=O)Nc2ccccc21
- inhibition of growth at 20 µM [1]: 0.9%
- inhibition of growth at 20 µM [2]: -0.7%
- IC50 at 72 h [3]: > 100 µM
- inhibition at 72 h, 20 µM [4]: 3.3%
- inhibition of growth at 20 µM [5]: 17.9%
- IC50 [6]: > 100 µM
- inhibition of growth at 20 µM [7]: 1%
- inhibition of growth at 20 µM [8]: 6.4%
- inhibition of growth at 20 µM [9]: 3%
- inhibition of growth at 20 µM [10]: 13.4%
- inhibition of growth at 20 µM [11]: 8.9%

Compound: CC(C)(C)OC(=O)/C=C1/C(=O)Nc2ccc(OC(F)(F)F)cc21
- inhibition of growth at 20 µM [1]: 95.9%
- inhibition of growth at 20 µM [2]: 87.7%
- IC50 at 72 h [3]: 4.04 µM
- inhibition at 72 h, 20 µM [4]: 61.3%
- inhibition of growth at 20 µM [5]: 88.1%
- IC50 [6]: 4.48 µM
- inhibition of growth at 20 µM [7]: 86.9%
- inhibition of growth at 20 µM [8]: 77.8%
- inhibition of growth at 20 µM [9]: 88.4%
- inhibition of growth at 20 µM [10]: 59%
- inhibition of growth at 20 µM [11]: 80.1%

Compound: CC(C)c1ccc2c(c1)/C(=C\C(=O)OC(C)(C)C)C(=O)N2
- inhibition of growth at 20 µM [1]: 94.4%
- inhibition of growth at 20 µM [2]: 89.4%
- IC50 at 72 h [3]: 3.36 µM
- inhibition at 72 h, 20 µM [4]: 63.8%
- inhibition of growth at 20 µM [5]: 88.5%
- IC50 [6]: 5.29 µM
- inhibition of growth at 20 µM [7]: 87.7%
- inhibition of growth at 20 µM [8]: 78.5%
- inhibition of growth at 20 µM [9]: 90.5%
- inhibition of growth at 20 µM [10]: 59.7%
- inhibition of growth at 20 µM [11]: 82.8%
